This passage reports IC50 results from ChEMBL document CHEMBL3994573, “Cytotoxic Lanostanoids from Poria cocos” (J Nat Prod, 2016).

A value given as a limit tells only on which side of the number the result lay.

Holding throughout (type): functional, cell-based
The test system of one assay is K562. Briefly: Antiproliferative activity against human K562 cells after 72 hrs by MTT assay. As to conditions: K562, 72 h. In a few lines: (§1)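 Leukemia cells (ATCC) grown in RPMI-1640 with 10% FCS, 2 mM glutamine, penicillin/streptomycin at 37 °C, 5% CO2. Seeded at 4 × 10^4 per well. Exposed 72 h to 1.25, 2.5, 5, 10 and 20 μg/mL (DMSO under 0.02%). MTT formazan dissolved in DMSO, read as OD570 − OD620. IC50 = concentration giving half the control absorbance. n = 4 wells per experiment, four separate experiments, ± SD.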

The next assay has as its system CCRF-CEM. The assay can be described thus: Antiproliferative activity against human CCRF-CEM cells after 72 hrs by MTT assay. In a few lines: as §1
The subject of the next assay is MOLT-4. The assay can be described thus: Antiproliferative activity against human MOLT4 cells after 72 hrs by MTT assay. As to conditions: MOLT-4, 72 h. The gist of the method: as §1
The subject of another assay is HL-60. Briefly: Antiproliferative activity against human HL60 cells after 72 hrs by MTT assay. To be noted: HL-60, 72 h. In a few lines:
as §1

With `C=C(CC[C@@H](C(=O)O)[C@H]1[C@H](O)C[C@@]2(C)[C@]34C=C[C@@]5(OO3)C(C)(C)[C@@H](OC(=O)CO)CC[C@]5(C)C4=CC[C@]12C)C(C)C`, the IC50 in the assay on K562, in the assay on CCRF-CEM, with MOLT-4 and in the assay with HL-60 was over 40 µM each time.
`CC(C)=CCC[C@@H](C(=O)O)[C@H]1[C@H](O)C[C@@]2(C)C3=C(CC[C@]12C)[C@@]1(C)CC[C@H](O)C(C)(C)[C@@H]1CC3`: the IC50 in the assay with K562, with CCRF-CEM, in the assay on MOLT-4 and in the assay with HL-60 was over 40 µM in each case.
As for `CC(C)=CCC[C@@H](C(=O)O)[C@H]1[C@H](O)C[C@@]2(C)C3=CC[C@H]4C(C)(C)[C@@H](O)CC[C@]4(C)C3=CC[C@]12C`, the IC50 in the assay with K562, in the assay on CCRF-CEM, with MOLT-4 and in the assay with HL-60 was over 40 µM throughout.
Turning to `CC(C)=CCC[C@@H](C(=O)O)[C@H]1CC[C@@]2(C)C3=CC[C@H]4C(C)(C)[C@@H](O)CC[C@]4(C)C3=CC[C@]12C` [DEHYDROTRAMETENOLIC ACID], the IC50 with K562 worked out at 14.8 µM; in the assay with CCRF-CEM, 13.1 µM; in the assay with MOLT-4 it was 16.2 µM; with HL-60 it was 20 µM.
`C=C(CC[C@@H](C(=O)O)[C@H]1[C@H](O)C[C@@]2(C)[C@]34C=C[C@@]5(OO3)C(C)(C)[C@@H](O)CC[C@]5(C)C4=CC[C@]12C)C(C)C`: the IC50 in the assay on K562, in the assay with CCRF-CEM, with MOLT-4 and with HL-60 was over 40 µM in each case.
For the compound `C=C(CC[C@@H](C(=O)O)[C@H]1CC[C@@]2(C)C3=CC[C@H]4C(C)(C)[C@@H](O)CC[C@]4(C)C3=CC[C@]12C)C(C)C` [DEHYDROEBURICOIC ACID], the IC50 was found to be 25.6 µM in the assay with K562, 6.3 µM in the assay with CCRF-CEM, 14.3 µM in the assay on MOLT-4 and 6 µM in the assay on HL-60.
Regarding `C=C(CC[C@@H](C(=O)O)[C@H]1[C@H](O)C[C@@]2(C)C3=C(CC[C@]12C)[C@@]1(C)CC[C@H](O)C(C)(C)[C@@H]1CC3=O)C(C)C`, the IC50 in the assay with K562, in the assay with CCRF-CEM, with MOLT-4 and with HL-60 was over 40 µM throughout.
For `CC(C)C(=O)CC[C@@H](C(=O)O)[C@H]1[C@H](O)C[C@@]2(C)C3=CC[C@H]4C(C)(C)[C@H](O)CC[C@]4(C)C3=CC[C@]12C`, the half-inhibitory concentration (IC50) in the assay with K562, in the assay with CCRF-CEM, in the assay on MOLT-4 and in the assay with HL-60 was over 40 µM in each case.
With `C=C(C)C(=O)CC[C@@H](C(=O)O)[C@H]1[C@H](O)C[C@@]2(C)C3=C(CC[C@]12C)[C@@]1(C)CC[C@H](O)C(C)(C)[C@@H]1CC3`, the IC50 in the assay on K562, in the assay with CCRF-CEM, in the assay on MOLT-4 and in the assay with HL-60 was over 40 µM throughout.
For the compound `C=C(CC[C@@H](C(=O)O)[C@H]1[C@H](O)C[C@@]2(C)C3=CCC4[C@](C)(CC[C@H](O)[C@]4(C)CO)C3=CC[C@]12C)C(C)C` (stereo partly specified), the IC50 in the assay with K562, with CCRF-CEM, in the assay with MOLT-4 and in the assay on HL-60 was over 40 µM in each case.
On to `CC(C)C(=O)CC[C@@H](C(=O)O)[C@H]1[C@H](O)C[C@@]2(C)C3=CC[C@H]4C(C)(C)[C@@H](O)CC[C@]4(C)C3=CC[C@]12C`, for which the IC50 in the assay on K562, in the assay on CCRF-CEM, in the assay on MOLT-4 and in the assay on HL-60 was over 40 µM each time.
For `C=C(CC[C@@H](C(=O)O)[C@H]1[C@H](O)C[C@@]2(C)C3=CC[C@H]4C(C)(C)[C@H](O)CC[C@]4(C)C3=CC[C@]12C)C(C)C`, the IC50 in the assay with K562, with CCRF-CEM, with MOLT-4 and in the assay on HL-60 was over 40 µM in each case.
Take `C=C(CC[C@@H](C(=O)O)[C@H]1[C@H](O)C[C@@]2(C)C3=CC[C@@H](C(=C)C)[C@](C)(CCC(=O)O)C3=CC[C@]12C)C(C)C` [PORICOIC ACID A]: the IC50 with K562, in the assay with CCRF-CEM, with MOLT-4 and in the assay with HL-60 was over 40 µM throughout.
As for `C=C(CC[C@@H](C(=O)O)[C@H]1[C@H](O)C[C@@]2(C)C3=CC[C@H]4C(C)(C)[C@@H](O)CC[C@]4(C)C3=CC[C@]12C)C(C)C` [DEHYDROTUMULOSIC ACID], the IC50 with K562, in the assay on CCRF-CEM, in the assay with MOLT-4 and in the assay on HL-60 was over 40 µM each time.
For `C=C(CC[C@@H](C(=O)O)[C@H]1[C@H](O)C[C@@]2(C)C3=CC[C@H]4C(C)(C)C(=O)CC[C@]4(C)C3=CC[C@]12C)C(C)C` [POLYPORENIC ACID B], the IC50 with K562 amounted to 26.3 µM; in the assay with CCRF-CEM, 25.5 µM; in the assay on MOLT-4, 27.6 µM; in the assay on HL-60, 31.8 µM.
On to `C=C(CC[C@@H](C(=O)O)[C@H]1[C@H](O)C[C@@]2(C)C3=C(CC[C@]12C)[C@@]1(C)CC[C@@H](O)C(C)(C)[C@@H]1CC3=O)C(C)C`, for which the IC50 with K562, in the assay with CCRF-CEM, in the assay with MOLT-4 and in the assay on HL-60 was over 40 µM each time.
On to `C=C(CC[C@@H](C(=O)O)[C@H]1[C@H](O)C[C@@]2(C)C3=CC[C@H]4C(C)(C)[C@@H](OC(C)=O)CC[C@]4(C)C3=CC[C@]12C)C(C)C`, for which the IC50 was 18.6 µM in the assay with K562, 2.7 µM in the assay on CCRF-CEM, 13.8 µM with MOLT-4 and 7.3 µM in the assay on HL-60.
For `C=C(CC[C@@H](C(=O)O)[C@H]1[C@H](O)C[C@@]2(C)C3=CC=C4C(C)(C)C(=O)CC[C@]4(C)C3=CC[C@]12C)C(C)C` the same measures were over 40 µM, over 40 µM, over 40 µM and over 40 µM.
For the compound `COc1cccc2c1C(=O)c1c(O)c3c(c(O)c1C2=O)C[C@@](O)(C(=O)CO)C[C@@H]3O[C@H]1C[C@H](N)[C@H](O)[C@H](C)O1` [DOXORUBICIN], the IC50 in the assay on K562 was 0.5 µM; in the assay with CCRF-CEM it was 0.01 µM; with MOLT-4, 0.01 µM; in the assay with HL-60, 0.01 µM.
